Hits are enriched below; roughly 4.1% of the tested compounds scored in any of these assays.
KCC2 mod: KCC2 (human) Cl- transport modulation. AID 1456. KCC2 cells, thallium flux FluoZin-2 fluorescence. 190,000 compounds, 2.2% hits. B-score of Tl+ flux slope (higher = more flux/activation; lower = inhibition) at 10 µM. Q9H2X9;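 active = thallium flux slope and its plate-corrected score both differing from the plate sample mean at a set confidence after two filtering rounds, in either direction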;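 also: slope of fluorescence scaled to starting intensity during 10 to 20 s after thallium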
KCNK3 block: human KCNK3 channel inhibition, primary screen; O14649; AID 602410; 340,000 compounds, 0.84% hits; B-score at 10 µM; CHO-KCNK3 thallium flux, FluxOR fluorescence; stronger effect = lower value;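 active = B-score under library mean minus 4 SD, starting fluorescence ratio at most library mean plus 5 SD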;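 also: more negative B-score means stronger inhibition of thallium flux through KCNK3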
hERG rescue: hERG (human) protection from proarrhythmic block; Q12809; CHO-hERG, FluxOR thallium flux, dofetilide IC70 present; activation (rescue from dofetilide block), less the hit threshold, % at 10 µM; 310,000 compounds, 0.51% hits;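 active = activation above the mean of controls blocked by dofetilide plus 5 SD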;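 also: thallium influx through hERG after potassium depolarization seen as dye fluorescence rise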
Target sequence (Q12809 whole entry, looked up): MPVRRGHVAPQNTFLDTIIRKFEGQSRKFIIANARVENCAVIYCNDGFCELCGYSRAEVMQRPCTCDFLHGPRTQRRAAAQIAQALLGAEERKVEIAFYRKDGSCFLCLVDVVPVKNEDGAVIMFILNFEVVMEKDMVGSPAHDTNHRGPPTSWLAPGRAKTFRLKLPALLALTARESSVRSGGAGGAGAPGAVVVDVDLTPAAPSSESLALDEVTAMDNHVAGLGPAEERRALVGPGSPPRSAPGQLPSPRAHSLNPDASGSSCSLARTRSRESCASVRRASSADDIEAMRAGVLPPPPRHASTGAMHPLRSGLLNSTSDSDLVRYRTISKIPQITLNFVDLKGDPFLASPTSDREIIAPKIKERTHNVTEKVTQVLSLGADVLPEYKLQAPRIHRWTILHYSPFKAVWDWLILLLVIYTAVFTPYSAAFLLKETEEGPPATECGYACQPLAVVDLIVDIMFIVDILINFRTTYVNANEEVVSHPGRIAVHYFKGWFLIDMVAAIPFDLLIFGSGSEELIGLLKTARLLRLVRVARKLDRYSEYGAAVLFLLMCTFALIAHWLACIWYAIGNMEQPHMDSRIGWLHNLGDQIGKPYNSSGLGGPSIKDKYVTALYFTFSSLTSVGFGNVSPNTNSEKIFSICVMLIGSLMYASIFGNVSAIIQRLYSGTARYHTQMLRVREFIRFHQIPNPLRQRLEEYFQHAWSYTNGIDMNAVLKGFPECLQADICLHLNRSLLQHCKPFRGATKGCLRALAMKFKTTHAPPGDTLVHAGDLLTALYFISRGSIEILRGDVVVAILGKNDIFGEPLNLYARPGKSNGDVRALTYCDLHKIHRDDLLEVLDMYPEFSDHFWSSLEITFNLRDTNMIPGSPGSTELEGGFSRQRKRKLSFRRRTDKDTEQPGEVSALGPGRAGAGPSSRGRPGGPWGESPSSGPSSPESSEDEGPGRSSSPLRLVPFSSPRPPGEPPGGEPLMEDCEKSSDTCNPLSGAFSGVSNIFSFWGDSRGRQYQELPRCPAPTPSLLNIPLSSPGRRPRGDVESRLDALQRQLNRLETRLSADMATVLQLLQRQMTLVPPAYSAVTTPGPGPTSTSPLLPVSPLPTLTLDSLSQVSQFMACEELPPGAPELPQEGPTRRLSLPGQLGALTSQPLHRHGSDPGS
KCNQ1 pot: human KCNQ1 channel potentiation or activation | P51787 | CHO-K1 KCNQ1, thallium flux FluxOR fluorescence; stronger effect = higher value | B-score at 10 µM | 310,000 compounds, 0.35% hits | AID 2648;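 active = fluorescence ratio B-score, a plate-corrected score, at least three library SD, with initial intensity B-score within 5 SD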
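Test system: CHO-K1 cells stably expressing KCNQ1 / Medium: assay buffer / Also added: depolarizing K+/Tl+ stimulus, K2SO4 and Tl2SO4 each 12.5 mM in 5x stock / Incubation: 90 min dye loading and 20 min compound exposure, both at room temperature / Signal: thallium influx via FluxOR fluorescence, kinetic imaging / Evaluation: B score of baseline-normalized fluorescence ratio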
KCNK9 inh: human KCNK9 channel inhibition | Q9NPC2 | B-score at 10 µM | 310,000 compounds, 1.2% hits | HEK293 KCNK9, FluxOR thallium flux fluorescence; stronger effect = lower value;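 active = ratio B-score over 3 SD below the library mean, with starting fluorescence within 5 SD of its mean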;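 also: negative B-score means less thallium flux so channel inhibition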
KCNQ1 block: human KCNQ1 channel inhibition; AID 2642; 310,000 compounds, 1.3% hits; B-score at 10 µM; CHO-K1 KCNQ1, FluxOR thallium flux fluorescence; stronger effect = higher value; P51787;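 active = compounds whose thallium flux B-score, printed positive for inhibition, exceeds three library SD while starting fluorescence stays within three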;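 also: channel opened by potassium depolarization with thallium stimulus after 20 min compound exposure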
KCNK3 inh conf: human KCNK3 channel inhibition, confirmation assay. 2,400 compounds, 99% hits. ratio percent of control, % at 10 µM. shares compounds with KCNK3 block. CHO-KCNK3 thallium flux, FluxOR fluorescence; 0% buffer, 100% carvedilol maximal block;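 active = ratio percent of control, averaged over triplicates, above buffer control mean plus 5 SD, cut at about 64% in these data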;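 also: ratio is the fluorescence rise from min to max over baseline after thallium stimulus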
KCNK3 uninduced: counter-screen for KCNK3 inhibitors: effect in non-induced cells. shares compounds with KCNK3 block. non-induced KCNK3 parental cells, FluxOR thallium flux; stronger effect = lower value. thallium flux ratio (lower = more inhibition) at 10 µM. 2,400 compounds, 40% hits;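 active = thallium flux ratio, averaged over three wells, more than 5 SD below the buffer control mean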;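 also: host cells are CHO cells without KCNK3 induction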
Large screens that a line does not name were inactive (follow-up assays come after a bar, where shown).

COC(=O)C1=C(C)N=C2SC(C)C(=O)N2C1c1cccs1 (stereo not drawn)	KCNK3 block -12 | KCNK3 inh conf inactive | KCNK3 uninduced inactive
Cc1ccc(C)c(OCC(=O)Nc2ccccc2N2CCCC2)c1	KCNK3 block -10 (no result: KCC2 mod) | KCNK3 inh conf 104 | KCNK3 uninduced inactive
Cc1ccc(-c2csc(NC(=O)COc3ccc(N(C)S(=O)(=O)c4ccc(C)cc4)cc3)n2)cc1	none
CC(=O)c1ccc(NC(=O)COC(=O)CC2CC3CCC2C3)cc1 (stereo not drawn)	none (no result: KCC2 mod, hERG rescue, KCNQ1 pot, KCNK9 inh, KCNQ1 block)
CC(=C/c1ccccc1)/C=N/NC(=O)c1nnn(-c2nonc2N)c1CN1CCC(C)CC1	none (no result: KCC2 mod)
COc1ccc(NC(=O)C2CCCN(CCCc3ccccc3)C2)cc1OCC(C)C (stereo not drawn)	KCNK3 block -9.8 (no result: KCC2 mod) | KCNK3 inh conf 99 | KCNK3 uninduced inactive
CCOc1ccc(CN(C)c2nc(-c3cccnc3)nc3ccccc23)cc1OC	KCNK3 block -16 (no result: KCC2 mod) | KCNK3 inh conf 104 | KCNK3 uninduced inactive
Cc1ccc2c(Cl)cc(Cl)c(OCC(=O)Nc3cccc(S(N)(=O)=O)c3)c2n1	none
O=C(COC(=O)c1cccs1)c1ccc2c(c1)OCCO2	none
CCN(CC)S(=O)(=O)c1cc(NC(=S)NC(=O)C2CCCC2)ccc1C	KCNK3 block -16 (no result: KCC2 mod, hERG rescue, KCNQ1 pot, KCNK9 inh, KCNQ1 block) | KCNK3 inh conf 101 | KCNK3 uninduced inactive
O=C(N/N=C/c1cccc(Oc2ccccc2)c1)c1ccccc1Br	KCNK3 block -12 | KCNK3 inh conf 91 | KCNK3 uninduced inactive
COc1ccc(NC(=O)COC(=O)c2c3c(nc4ccccc24)CCCC3)cc1Cl	KCNK3 block -9.1, KCNK9 inh -9.7 | KCNK3 inh conf 120 | KCNK3 uninduced 0.15
Cn1nnc(-c2ccc(OCc3ccccc3F)cc2)n1	none
N=C1/C(=C/c2cccn2Cc2ccc(Cl)cc2)C(=O)N=C2SC=CN12	none
O=C(NCCN1CCOCC1)/C(=C\c1ccc(F)cc1)NC(=O)c1ccccc1	none (no result: KCC2 mod)
CCOc1ccccc1NC1c2ccccc2C(=O)N1Cc1ccco1 (stereo not drawn)	KCNK3 block -11 | KCNK3 inh conf 98 | KCNK3 uninduced inactive
CC(=O)c1cn(CCOc2ccc(F)cc2)c2ccccc12	KCNK3 block -9 (no result: KCC2 mod) | KCNK3 inh conf 104 | KCNK3 uninduced inactive
C/C(=N\NC(=O)c1ccncc1)c1cccc(NC(=O)c2ccc(Cl)s2)c1	none (no result: KCC2 mod)
CCn1c(COc2ccc(C)cc2)nc2ccccc21	KCNK3 block -12 | KCNK3 inh conf 112 | KCNK3 uninduced inactive
Cc1cc(NC(=O)C2CCN(C(=O)c3ccco3)CC2)ccc1Br	none (no result: KCC2 mod)
CCCN1C(=S)c2ccccc2C1c1ccccc1 (stereo not drawn)	KCNK3 block -10.8 (no result: KCC2 mod) | KCNK3 inh conf 120.7 | KCNK3 uninduced 0.153
COC(=O)C1=C(C)N(C)C(C)=C(C(=O)OC)C1c1ccc(F)c(Br)c1	KCNK3 block -9.1 | KCNK3 inh conf 110 | KCNK3 uninduced inactive
CCn1c2ccccc2c2cc(/C=N/NC(=O)c3ccncc3)ccc21	KCNK3 block -11 | KCNK3 inh conf 116 | KCNK3 uninduced 0.14
O=C(Nc1ccc(Cl)cc1)Nc1ccccc1CC[N+](=O)[O-]	KCNK3 block -10.6, KCNQ1 block 8 (no result: KCC2 mod) | KCNK3 inh conf 82.0 | KCNK3 uninduced inactive
O=C(N/N=C/c1cccc(Oc2ccccc2)c1)c1cccc(O)c1	KCNK3 block -13 (no result: KCC2 mod) | KCNK3 inh conf 131 | KCNK3 uninduced 0.12
Cc1ccc(OC(=O)c2cccc(S(=O)(=O)N3CCCC3)c2)c(-n2nc3ccccc3n2)c1	KCNK3 block -9.3 | KCNK3 inh conf 110.0 | KCNK3 uninduced inactive
CC(C)Cc1ccc(C(=O)Nc2ccc(Cc3ccncc3)cc2)o1	none (no result: KCC2 mod)
CCOC(=O)c1c(-c2ccc(C)o2)csc1NC(=O)CN1CCOCC1	none (no result: KCC2 mod)
Cc1ccccc1NC(=O)c1oc(=O)c2ccccc2c1-c1ccccc1	none
CCCC(CCC)C(=O)Nc1cccc(-c2cn3c(n2)SCC3)c1	KCNK3 block -8.7 (no result: KCC2 mod) | KCNK3 inh conf 99 | KCNK3 uninduced inactive
COc1ccc(-c2ccc(SCc3ccccn3)nn2)cc1OC	none
Cc1cccc(C)c1NC(=O)CN(C)CC(=O)Nc1ccc(F)c(Cl)c1	KCNK3 block -12 | KCNK3 inh conf 82 | KCNK3 uninduced inactive
O=C(Nc1cccc2cccnc12)c1ccc(Cl)cc1	KCNK3 block -8.9 (no result: KCC2 mod) | KCNK3 inh conf 103 | KCNK3 uninduced inactive
CCc1cc(CNC(=O)c2cc(COc3ccc(C)nc3)on2)on1	KCNK3 block -9.4 (no result: KCC2 mod) | KCNK3 inh conf inactive | KCNK3 uninduced inactive
CC1CCN(c2ccccc2NC(=O)c2cc3ccccc3o2)CC1	KCNK3 block -9.7 (no result: KCC2 mod) | KCNK3 inh conf 106 | KCNK3 uninduced inactive
CC(C)n1nnc(-c2ccc(OCc3ccccc3F)cc2)n1	KCNK3 block -9.1, KCNK9 inh -7.9 (no result: KCC2 mod) | KCNK3 inh conf 99 | KCNK3 uninduced inactive
O=C(COc1ccccc1)Nc1ccccc1N1CCCCC1	KCNK3 block -11 | KCNK3 inh conf 128 | KCNK3 uninduced inactive
CCOc1ccc(NC(=O)CN(C)C(=O)C(C)Oc2ccc(Cl)cc2)cc1OCC (stereo not drawn)	none (no result: KCC2 mod, hERG rescue, KCNQ1 pot, KCNK9 inh, KCNQ1 block)
CN(c1ccc(OCC(=O)OCC(=O)Nc2ccc(F)cc2)cc1)S(=O)(=O)c1ccc(Cl)cc1	none
O=C(NCCc1ccc(F)cc1)c1ccc(NS(=O)(=O)c2ccc3[nH]c(=O)[nH]c3c2)cc1	none (no result: KCC2 mod)
COc1cc2nc(Nc3ccc(C)c(C)c3)nc(N)c2cc1OC	KCNK3 block -9.3 (no result: KCC2 mod) | KCNK3 inh conf 114 | KCNK3 uninduced inactive
N#Cc1sc2nc(-c3cccs3)cc(-c3ccc(Cl)cc3)c2c1N	KCNK3 block -14, KCNK9 inh -7 | KCNK3 inh conf 132 | KCNK3 uninduced inactive
COc1cc(-c2cc(C(=O)Nc3ccccc3N3CCOCC3)c3ccccc3n2)cc(OC)c1OC	KCNK3 block -9.01, KCNQ1 block 6 | KCNK3 inh conf 102.0 | KCNK3 uninduced 0.158
COc1cccc(-c2nc(CS(=O)(=O)CC(=O)NC3CCC(C)CC3)c(C)o2)c1 (stereo not drawn)	KCNK3 block -10 (no result: KCC2 mod) | KCNK3 inh conf inactive | KCNK3 uninduced inactive
CC(C)(C)C(=O)Nc1ccccc1C(=O)NCc1ccco1	KCNK3 block -9.28 | KCNK3 inh conf 65.3 | KCNK3 uninduced inactive
CCc1c(C)nc2ccc(Br)cc2c1SCCC#N	none
CCOc1ccc(C(=O)C(C)OC(=O)C2CCN(c3ccc(C(F)(F)F)cn3)CC2)cc1 (stereo not drawn)	KCNK3 block -9.4, KCNQ1 block 8 (no result: KCC2 mod) | KCNK3 inh conf 83 | KCNK3 uninduced 0.16
O=c1[nH]c(N/N=C\c2ccc3c(c2)OCO3)nc2ccccc12	none

Bioassay records: PubChem BioAssay, several laboratories
